# Experimental data published in ChEMBL document CHEMBL1811860, “Synthesis and inhibitory activity of sialic acid derivatives targeted at viral sialate-O-acetylesterases” (Eur J Med Chem, 2011).
# What was measured:
# [1] = Inhibition of SDAV GFP-tagged 9-SOAE expressed in Sf9 cells assessed as inhibition of hydrolysis of pNPA at 0.5 mM; details: Rat sialodacryoadenitis coronavirus
# Procedure, shortened: (§1)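 EGFP-fused haemagglutinin-esterase was made in serum-free Sf9 cultures via recombinant baculovirus and recovered from supernatant by ultracentrifugation (1.5 h, 4 °C). It was preincubated with sialoside for 30 min at room temperature. pNPA (10 µl of 100 mM acetonitrile stock) was added in PBS pH 7.4 to 1 ml, and A400 was followed. Read-out was % inhibition of pNPA hydrolysis.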
# [2] = Inhibition of SDAV GFP-tagged 9-SOAE expressed in Sf9 cells assessed as inhibition of hydrolysis of pNPA at 0.1 mM; details: Rat sialodacryoadenitis coronavirus; procedure, shortened: as §1
# [3] = Inhibition of MHV S 4-SOAE expressed in Sf9 cells assessed as inhibition of hydrolysis of pNPA at 0.1 mM; details: Murine coronavirus
# [4] = Inhibition of MHV S 4-SOAE expressed in Sf9 cells assessed as inhibition of hydrolysis of pNPA at 1 mM; details: Murine coronavirus
# [5] = Inhibition of SDAV GFP-tagged 9-SOAE expressed in Sf9 cells assessed as inhibition of hydrolysis of pNPA at 1 mM; details: Rat sialodacryoadenitis coronavirus; procedure, shortened: as §1
# [6] = Inhibition of MHV S 4-SOAE expressed in Sf9 cells assessed as inhibition of hydrolysis of pNPA at 5 mM; details: Murine coronavirus
# [7] = Inhibition of MHV S 4-SOAE expressed in Sf9 cells assessed as inhibition of hydrolysis of pNPA at 0.5 mM; details: Murine coronavirus
# [8] = Inhibition of SDAV GFP-tagged 9-SOAE expressed in Sf9 cells assessed as inhibition of hydrolysis of pNPA at 5 mM; details: Rat sialodacryoadenitis coronavirus; procedure, shortened: as §1
# [9] = Inhibition of recombinant influenza C virus C/Cal/78 GFP-tagged 9-SOAE expressed in Sf9 cells assessed as inhibition of hydrolysis of pNPA at 1 mM; procedure, shortened: as §1
# [10] = Inhibition of Influenza C virus C/JJ/50 9-SOAE expressed in Sf9 cells assessed as inhibition of hydrolysis of pNPA at 1 mM
# [11] = Inhibition of recombinant influenza C virus C/Cal/78 GFP-tagged 9-SOAE expressed in Sf9 cells assessed as inhibition of Neu5,9Ac2 hydrolysis at 1 mM by fluorimetric HPLC analysis
# Procedure, shortened: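 Baculovirus/Sf9-expressed EGFP fusion (10 mU) was preincubated with 1 mM sialoside in PBS pH 7.4 for 30 min at room temperature. Free O-acetylated sialic acid or bovine submandibular mucin (10 µg) was then added and incubated at 37 °C for 20–240 min. Mucin samples were hydrolysed in 2 M propionic acid (80 °C, 2 h). Sialic acids were analysed by reverse-phase HPLC with fluorimetric detection.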
# [12] = Inhibition of Bovine coronavirus 9-SOAE expressed in Sf9 cells assessed as inhibition of hydrolysis of pNPA at 0.5 mM
# [13] = Inhibition of Bovine coronavirus 9-SOAE expressed in Sf9 cells assessed as inhibition of hydrolysis of pNPA at 2 mM
# [14] = Inhibition of recombinant influenza C virus C/Cal/78 GFP-tagged 9-SOAE expressed in Sf9 cells assessed as inhibition of hydrolysis of pNPA at 0.5 mM; procedure, shortened: as §1
# [15] = Inhibition of recombinant influenza C virus C/Cal/78 GFP-tagged 9-SOAE expressed in Sf9 cells assessed as inhibition of hydrolysis of pNPA at 2 mM; procedure, shortened: as §1
# [16] = Inhibition of recombinant influenza C virus C/Cal/78 GFP-tagged 9-SOAE expressed in Sf9 cells assessed as inhibition of hydrolysis of pNPA at 5 mM; procedure, shortened: as §1
# [17] = Inhibition of Bovine coronavirus […] assessed as inhibition of hydrolysis of pNPA at 1 mM; details: Sf9
# [18] = Inhibition of influenza C virus 9-SOAE assessed as inhibition of hydrolysis of pNPA
# Procedure, shortened: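 Esterase came from whole virions purified by ultracentrifugation through a 20% sucrose cushion (1.5 h, 4 °C) and resuspended in PBS pH 7.4. Enzyme was preincubated with sialoside for 30 min at room temperature. pNPA (10 µl of 100 mM acetonitrile stock) was then added in PBS pH 7.4 to 1 ml, and A400 was monitored. Read-out was % inhibition of pNPA hydrolysis.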
compound,measurement,setting,value
C=CCO[C@]1(C(=O)O)C[C@H](OC)[C@@H](NC(C)=O)[C@H]([C@H](O)[C@H](O)CO)O1,inhibition,[1],2.56%
same,inhibition,[2],2.13%
same,inhibition,[3],4%
same,inhibition,[4],8.31%
same,inhibition,[5],0.51%
same,inhibition,[6],7.73%
same,inhibition,[7],0%
same,inhibition,[8],8.73%
C=CCO[C@]1(C(=O)O)C[C@H](O)[C@@H](NC(C)=O)[C@H]([C@H](O)[C@H](O)COC)O1,inhibition,[9],22.4%
same,inhibition,[10],8.63%
same,inhibition,[11],10%
same,inhibition,[12],2.86%
same,inhibition,[13],< 0%
same,inhibition,[14],22.9%
same,inhibition,[15],33%
same,inhibition,[16],85.8%
same,inhibition,[17],9%
"((2S,4S,5R,6R)-5-acetamido-6-((1R,2R)-3-acetamido-1,2-dihydroxypropyl)-2-carboxy-4-hydroxytetrahydro-2H-pyran-2-ylthio)(methyl)mercury",Ki,[18],4.2 mM
